Assay results reported in ChEMBL document CHEMBL5338787, “Discovery of Novel Bruton's Tyrosine Kinase PROTACs with Enhanced Selectivity and Cellular Efficacy” (J Med Chem, 2023).
Active and inactive are the calls of the source. The rule behind the calls is not given here.

What was measured:
TMD8 [1] = assay: Induction of apoptosis in human TMD8 cells measured after 48 hrs by Annexin-V/propidium iodide staining based flow cytometric analysis; type: functional, cell-based; details: dose 0.15-3000 nM
How it was run: (§1)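 Cells plated at 2 × 10^6 per well and treated 48 h at 3,000–0.15 nM (3-fold dilutions) or 1% DMSO. Harvested, washed in cold PBS, stained with Annexin V Alexa Fluor 488/propidium iodide, analysed by flow cytometry for % live, apoptotic and necrotic cells. Mean of two independent experiments.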

[2] = target: T1, Protein cereblon/Tyrosine-protein kinase BTK (Homo sapiens, UniProt Q06187+Q96SW2); assay: PROTAC activity at BTK/CRBN protein protein interaction in human JeKo-1 cell assessed as Hook effect incubated at >333 nM for 17 hrs measured by Western blot analysis; type: cell-based
How it was run: (§2)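 Ramos or JeKo-1 cells (2 × 10^6 per well) were exposed for 17 h to 3000–0.15 nM PROTAC in 3-fold steps. Cells were lysed and analysed by western blot, with BTK normalised to β-actin. DC50 and Dmax come from the dose-response; DC50 is the mean ± SD of two independent experiments.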

[3] = target: T1, Protein cereblon/Tyrosine-protein kinase BTK; assay: PROTAC activity at BTK/CRBN protein protein interaction in human Ramos cell assessed as Hook effect incubated at >333 nM for 17 hrs measured by Western blot analysis; type: cell-based; how it was run: as §2
[4] = target: T1, Protein cereblon/Tyrosine-protein kinase BTK; assay: PROTAC activity at BTK/CRBN protein protein interaction in human Ramos cell assessed as degradation of BTK incubated at 111 nM for 17 hrs in presence of GDC-0853 at 1 uM measured by Western blot analysis; type: cell-based
[5] = target: T1, Protein cereblon/Tyrosine-protein kinase BTK; assay: PROTAC activity at BTK/CRBN protein protein interaction in human Ramos cell assessed as degradation of BTK preincubated with proteasome inhibitor bortezomib for 2 hrs followed by compound addition at 111 nM for 4 hrs measured by Western blot analysis; type: cell-based
How it was run: (§3)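 Ramos cells were pre-treated for 2 h with bortezomib (proteasome inhibitor) or MLN-4924 (NEDD8-activating enzyme inhibitor), then given 111 nM degrader for 4 h. BTK level was assessed by western blot.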

[6] = target: T1, Protein cereblon/Tyrosine-protein kinase BTK; assay: PROTAC activity at BTK/CRBN protein protein interaction in human Ramos cell assessed as degradation of BTK preincubated with neddylation inhibitor MLN-4924 for 2 hrs followed by compound addition at 111 nM for 4 hrs measured by Western blot analysis; type: cell-based; how it was run: as §3
[7] = target: Tyrosine-protein kinase BTK (Homo sapiens, UniProt Q06187); assay: Inhibition of BTK in HEK293 cells using NanoGlo substrate incubated for 2 hrs by NanoBRET assay; type: cell-based
TMD8 [8] = assay: Cytotoxicity against human TMD8 cells incubated for 48 hrs by celltitre glo 2.0 assay; type: functional, cell-based; details: TMD8, 48 h
[9] = Cytotoxicity against human MINO cells incubated for 48 hrs by celltitre glo 2.0 assay; type: functional, cell-based
TMD8 [10] = assay: Induction of apoptosis in human TMD8 cells at 333 nM for 48 hrs by Annexin-V/propidium iodide staining based flow cytometric analysis; type: functional, cell-based; how it was run: as §1
MINO [11] = assay: Induction of apoptosis in human MINO cells measured after 48 hrs by Annexin-V/propidium iodide staining based flow cytometric analysis; type: functional, cell-based; details: dose 0.15-3000 nM; how it was run: as §1
TMD8 [12] = assay: Induction of apoptosis in human TMD8 cells assessed as decrease in PARP level measured after 48 hrs by Western blot analysis; type: functional, cell-based; details: dose 0.15-3000 nM
How it was run: (§4)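 TMD8 or Mino cells (2 × 10^6 per well) exposed 48 h to 3000–0.15 nM (3-fold dilution) or 1% DMSO. Lysates BCA-normalised, 8–30 μg per lane on 4–20% Tris-glycine gels, transferred to nitrocellulose, probed with antibodies, HRP chemiluminescence detection and densitometry. Representative of two independent experiments.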

TMD8 [13] = assay: Induction of apoptosis in human TMD8 cells assessed as decrease in caspase 3 level measured after 48 hrs by Western blot analysis; type: functional, cell-based; details: dose 0.15-3000 nM; how it was run: as §4
TMD8 [14] = assay: Induction of apoptosis in human TMD8 cells assessed as increase in cleaved PARP level measured after 48 hrs by Western blot analysis; type: functional, cell-based; details: dose 0.15-3000 nM; how it was run: as §4
TMD8 [15] = assay: Induction of apoptosis in human TMD8 cells assessed as downregulation in Bcl-2 level measured at 0.15 to 3000 nM after 48 hrs by Western blot analysis; type: functional, cell-based; details: dose 0.15-3000 nM; how it was run: as §4
TMD8 [16] = assay: Induction of apoptosis in human TMD8 cells assessed as downregulation in Mcl-1 level measured at 0.15 to 3000 nM after 48 hrs by Western blot analysis; type: functional, cell-based; details: dose 0.15-3000 nM; how it was run: as §4
MINO [17] = assay: Induction of apoptosis in human MINO cells assessed as decrease in PARP level measured after 48 hrs by Western blot analysis; type: functional, cell-based; details: dose 0.15-3000 nM; how it was run: as §4
MINO [18] = assay: Induction of apoptosis in human MINO cells assessed as decrease in caspase 3 level measured after 48 hrs by Western blot analysis; type: functional, cell-based; details: dose 0.15-3000 nM; how it was run: as §4
MINO [19] = assay: Induction of apoptosis in human MINO cells assessed as increase in cleaved PARP level measured after 48 hrs by Western blot analysis; type: functional, cell-based; details: dose 0.15-3000 nM; how it was run: as §4
MINO [20] = assay: Induction of apoptosis in human MINO cells assessed as increase in cleaved caspase 3 level measured after 48 hrs by Western blot analysis; type: functional, cell-based; details: dose 0.15-3000 nM; how it was run: as §4
MINO [21] = assay: Induction of apoptosis in human MINO cells assessed as downregulation in Bcl-2 level measured at 0.15 to 3000 nM after 48 hrs by Western blot analysis; type: functional, cell-based; details: dose 0.15-3000 nM; how it was run: as §4
MINO [22] = assay: Induction of apoptosis in human MINO cells assessed as downregulation in Mcl-1 level measured at 0.15 to 3000 nM after 48 hrs by Western blot analysis; type: functional, cell-based; details: dose 0.15-3000 nM; how it was run: as §4

T1 sequence (Q06187 2-659 limits assumed): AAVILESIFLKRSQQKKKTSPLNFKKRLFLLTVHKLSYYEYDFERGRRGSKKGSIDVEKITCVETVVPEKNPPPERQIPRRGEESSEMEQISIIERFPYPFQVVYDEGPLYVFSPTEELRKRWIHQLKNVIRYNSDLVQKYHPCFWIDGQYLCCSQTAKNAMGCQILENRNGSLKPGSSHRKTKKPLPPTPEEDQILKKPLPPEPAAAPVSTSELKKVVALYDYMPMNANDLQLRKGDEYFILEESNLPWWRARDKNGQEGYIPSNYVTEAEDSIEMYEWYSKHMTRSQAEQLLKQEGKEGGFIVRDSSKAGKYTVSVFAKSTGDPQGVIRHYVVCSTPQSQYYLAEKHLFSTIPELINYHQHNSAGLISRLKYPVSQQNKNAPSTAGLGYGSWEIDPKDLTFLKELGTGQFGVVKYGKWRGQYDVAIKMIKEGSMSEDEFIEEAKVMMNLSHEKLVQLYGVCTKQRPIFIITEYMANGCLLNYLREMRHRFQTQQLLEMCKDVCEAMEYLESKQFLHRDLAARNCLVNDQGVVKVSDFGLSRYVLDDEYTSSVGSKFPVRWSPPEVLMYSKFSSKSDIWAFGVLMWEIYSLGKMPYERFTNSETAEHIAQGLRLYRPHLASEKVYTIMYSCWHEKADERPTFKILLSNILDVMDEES
T1 sequence (Q96SW2 whole entry partner): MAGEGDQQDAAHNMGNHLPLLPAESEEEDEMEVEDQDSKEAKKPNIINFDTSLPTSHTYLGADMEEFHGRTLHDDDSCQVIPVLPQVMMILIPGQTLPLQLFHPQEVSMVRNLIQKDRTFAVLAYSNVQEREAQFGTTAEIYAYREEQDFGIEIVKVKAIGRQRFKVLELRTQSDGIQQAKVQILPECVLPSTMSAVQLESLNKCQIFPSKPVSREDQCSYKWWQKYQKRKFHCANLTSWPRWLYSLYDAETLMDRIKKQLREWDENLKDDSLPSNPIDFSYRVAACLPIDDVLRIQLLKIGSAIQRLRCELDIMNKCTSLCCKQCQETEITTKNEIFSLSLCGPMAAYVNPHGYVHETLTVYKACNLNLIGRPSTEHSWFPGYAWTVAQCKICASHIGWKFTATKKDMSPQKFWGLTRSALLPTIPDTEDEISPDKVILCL
Sequence of Tyrosine-protein kinase BTK (Q06187 whole entry): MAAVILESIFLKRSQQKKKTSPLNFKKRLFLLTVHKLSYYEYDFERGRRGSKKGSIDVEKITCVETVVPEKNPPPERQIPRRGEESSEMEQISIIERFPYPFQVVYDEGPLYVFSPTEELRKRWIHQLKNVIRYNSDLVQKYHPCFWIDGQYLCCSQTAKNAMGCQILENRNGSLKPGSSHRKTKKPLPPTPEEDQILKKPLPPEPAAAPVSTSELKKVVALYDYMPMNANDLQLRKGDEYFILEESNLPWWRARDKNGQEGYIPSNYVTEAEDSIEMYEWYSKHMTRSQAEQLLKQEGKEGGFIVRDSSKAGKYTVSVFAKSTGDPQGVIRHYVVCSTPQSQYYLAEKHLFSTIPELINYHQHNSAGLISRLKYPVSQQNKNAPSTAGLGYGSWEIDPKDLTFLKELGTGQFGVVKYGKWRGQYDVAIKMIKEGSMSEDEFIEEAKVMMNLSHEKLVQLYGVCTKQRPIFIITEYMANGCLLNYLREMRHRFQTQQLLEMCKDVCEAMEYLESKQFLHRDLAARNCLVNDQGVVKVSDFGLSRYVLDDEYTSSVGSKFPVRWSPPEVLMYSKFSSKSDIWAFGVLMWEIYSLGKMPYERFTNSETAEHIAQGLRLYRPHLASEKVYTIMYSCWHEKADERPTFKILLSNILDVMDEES

Activity [2]: Active
Activity [3]: Active
Activity [4]: inactive
Activity [5]: inactive
Activity [6]: inactive
IC50 [7]: 97 nM
Structure (SMILES): C[C@H]1CN(C(=O)CNc2cccc3c2C(=O)N(C2CCC(=O)NC2=O)C3=O)CCN1c1ccc(Nc2cc(-c3ccnc(N4CCn5c(cc6c5CC(C)(C)C6)C4=O)c3CO)cn(C)c2=O)nc1 (some centres not stated)
Activity (TMD8 [1]): Dose-Dependent Effect
IC50 (TMD8 [8]): 1.4 nM
IC50 [9]: 2.2 nM
Activity (TMD8 [10]): Active
Activity (MINO [11]): Dose-Dependent Effect
Activity (TMD8 [12]): Active
Activity (TMD8 [13]): Active
Activity (TMD8 [14]): Active
Activity (TMD8 [15]): Active
Activity (TMD8 [16]): Active
Activity (MINO [17]): Active
Activity (MINO [18]): Active
Activity (MINO [19]): Active
Activity (MINO [20]): Active
Activity (MINO [21]): Active
Activity (MINO [22]): Active
